Experimental findings from publication PMC10795152 (ACS Omega, 2024) are described below.

The structures appear in SMILES notation.

One assay addresses EGFR^L858R/T790M/C797S (Homo sapiens, UniProt P00533, C797S/L858R/T790M). Put plainly: In vitro enzymatic activity assay. The format is biochemical. Summed up:
(§1)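 Reaction mix: 40 mM Tris pH 7.4, 10 mM MgCl2, 0.1 mg/mL BSA, 1 mM DTT, 10 μM ATP, 25 ng kinase and 0.2 mg/mL poly(Glu,Tyr) substrate. Test compound diluted in 10% DMSO before addition, giving 1% DMSO final. Residual ATP read by luminescence, with signal inverse to kinase activity. IC50 from nonlinear regression of normalized dose–response data.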

Another assay addresses EGFR^Del19/T790M/C797S (Homo sapiens, UniProt P00533, C797S/DEL746-750/T790M). The experiment in a line: In vitro enzymatic activity assay. The format is biochemical. In a few lines: as §1

As to `Oc1ccccc1-c1nc(NCCN2CCNCC2)c2ccccc2n1` [4a, 2-(4-((2-(Piperazin-1-yl)ethyl)amino)quinazolin-2-yl)phenol], the IC50 against EGFR^L858R/T790M/C797S was found to be 1220 ± 31 nM; on EGFR^Del19/T790M/C797S it was 1430 ± 22 nM.
